Source: ChEMBL document CHEMBL3124843, “Synthesis, cytostatic, antimicrobial, and anti-HCV activity of 6-substituted 7-(het)aryl-7-deazapurine ribonucleosides” (J Med Chem, 2014)
The source made the active and inactive calls. No rule for the calls is given here.

Experiments:
[1] = system: CCRF-CEM; assay: Inhibition of RNA synthesis in human CCRF-CEM cells assessed as BrU-positive cells at IC50 after 24 hrs by propidium iodide staining-based flow cytometric analysis (reference value: 43.3%); format: functional; parameters: scale not given: the % may be the effect or the level left
[2] = system: CCRF-CEM; assay: Cell cycle arrest in human CCRF-CEM cells assessed as accumulation at sub-G1 phase at IC50 after 24 hrs by propidium iodide staining-based flow cytometric analysis (reference value: 9.6%); format: functional
[3] = Cytotoxicity against human HuH7 cells infected with Hepatitis C virus subtype 2a; format: cell-based, Huh-7
[4] = system: Hepatitis C virus; assay: Antiviral activity against Hepatitis C virus subtype 2a infected in human HuH7 cells; format: functional, organism-based, Hepacivirus hominis; details: genotype 2a, Huh-7
[5] = Cytotoxicity against human HuH7 cells infected with Hepatitis C virus subtype 1b; format: cell-based, Huh-7
[6] = system: Hepatitis C virus; assay: Antiviral activity against Hepatitis C virus subtype 1b infected in human HuH7 cells; format: functional, organism-based, Hepacivirus hominis; details: genotype 1b, Huh-7
[7] = system: Candida tropicalis; assay: Antifungal activity against Candida tropicalis after 48 hrs; format: functional, organism-based
[8] = system: Pichia kudriavzevii; assay: Antifungal activity against Candida crusei after 48 hrs; format: functional, organism-based
[9] = system: Candida parapsilosis; assay: Antifungal activity against Candida parapsilosis after 48 hrs; format: functional, organism-based
[10] = system: Candida albicans; assay: Antifungal activity against Candida albicans after 48 hrs; format: functional, organism-based
[11] = system: Pseudomonas aeruginosa; assay: Antibacterial activity against multi-resistant Pseudomonas aeruginosa A/16575 after 24 hrs; format: functional, organism-based
[12] = system: Escherichia coli; assay: Antibacterial activity against multi-resistant Escherichia coli C/16702 after 24 hrs; format: functional, organism-based
[13] = system: Staphylococcus haemolyticus; assay: Antibacterial activity against methicillin-resistant Staphylococcus haemolyticus A/16568 after 24 hrs; format: functional, organism-based
[14] = system: Staphylococcus aureus; assay: Antibacterial activity against methicillin-resistant Staphylococcus aureus MRSA 4591 after 24 hrs; format: functional, organism-based
[15] = system: Pseudomonas aeruginosa; assay: Antibacterial activity against Pseudomonas aeruginosa CCM 3955 after 24 hrs; format: functional, organism-based
[16] = system: Escherichia coli; assay: Antibacterial activity against Escherichia coli CCM 3954 after 24 hrs; format: functional, organism-based
[17] = system: Staphylococcus aureus; assay: Antibacterial activity against Staphylococcus aureus CCM 3953 after 24 hrs; format: functional, organism-based
[18] = system: Enterococcus faecalis; assay: Antibacterial activity against Enterococcus faecalis CCM 4224 after 24 hrs; format: functional, organism-based
[19] = Antiproliferative activity against human HeLaS3 cells after 72 hrs by XTT assay; format: functional, cell-based; details: HeLa S3, 72 h
Procedure, shortened: (§1)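 Antiproliferative test on HL-60 promyelocytic leukemia and HeLa S3 cervical carcinoma cells growing in liquid suspension.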

[20] = system: HL-60; assay: Antiproliferative activity against human HL60 cells after 72 hrs by XTT assay; format: functional, cell-based; details: HL-60, 72 h; procedure, shortened: as §1
[21] = system: HepG2; assay: Antiproliferative activity against human HepG2 cells after 72 hrs by XTT assay; format: functional, cell-based; details: HepG2, 72 h
[22] = system: MRC5; assay: Cytostatic activity against human MRC5 cells after 72 hrs by MTT assay; format: ADME, cell-based; details: MRC5, 72 h
Procedure, shortened: (§2)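 IC50 is the concentration that cuts cell growth by 50%, read by quantitative metabolic MTT staining after a 3-day treatment. The resistant sublines were made by raising the concentration of the cytotoxic drug step by step. CEM-DNR-bulk (daunorubicin-selected) stably overexpresses mrp-1. K562-TAX (paclitaxel-selected) expresses only mdr-1. HCT116p53−/− carries null p53 alleles. BJ and MRC-5 are nonmalignant fibroblasts.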

[23] = system: BJ; assay: Cytostatic activity against human BJ cells after 72 hrs by MTT assay; format: ADME, cell-based; procedure, shortened: as §2
[24] = system: HCT-116; assay: Cytostatic activity against p53-deficient human HCT116 cells after 72 hrs by MTT assay; format: functional, cell-based; details: HCT-116, 72 h; procedure, shortened: as §2
[25] = system: HCT-116; assay: Cytostatic activity against human HCT116 cells after 72 hrs by MTT assay; format: functional, cell-based; details: HCT-116, 72 h; procedure, shortened: as §2
[26] = system: A549; assay: Cytostatic activity against human A549 cells after 72 hrs by MTT assay; format: functional, cell-based; details: A549, 72 h; procedure, shortened: as §2
[27] = system: K562; assay: Cytostatic activity against paclitaxel-resistant human K562 cells after 72 hrs by MTT assay; format: functional, cell-based; details: K562, 72 h; procedure, shortened: as §2
[28] = system: K562; assay: Cytostatic activity against human K562 cells after 72 hrs by MTT assay; format: functional, cell-based; details: K562, 72 h; procedure, shortened: as §2
[29] = Cytostatic activity against human CEM-DNR-bulk cells after 72 hrs by MTT assay; format: functional, cell-based; procedure, shortened: as §2
[30] = system: CCRF-CEM; assay: Cytostatic activity against human CCRF-CEM cells after 72 hrs by MTT assay; format: functional, cell-based; procedure, shortened: as §2
[31] = system: CCRF-CEM; assay: Mitotic arrest in human CCRF-CEM cells assessed as pH3Ser10-positive cells at IC50 after 24 hrs by propidium iodide staining-based flow cytometric analysis (reference value: 1.4%); format: functional
[32] = system: CCRF-CEM; assay: Cell cycle arrest in human CCRF-CEM cells assessed as accumulation at G1 phase at IC50 after 24 hrs by propidium iodide staining-based flow cytometric analysis (reference value: 41%); format: functional

Row | Structure (SMILES) | Activity [1] | CC50 [3] | EC50 [4] | CC50 [5] | EC50 [6] | Activity [7] | Activity [8] | Activity [9] | Activity [10] | Activity [11] | Activity [12] | Activity [13] | Activity [14] | Activity [15] | Activity [16] | Activity [17] | Activity [18] | IC50 [19] | IC50 [20] | IC50 [21] | also measured
1 | CSc1ncnc2c1c(-c1ccco1)cn2[C@@H]1O[C@H](CO)[C@@H](O)[C@H]1O | 5% | > 44000 nM | 50 nM | 38600 nM | 70 nM | inactive | inactive | inactive | inactive | inactive | inactive | inactive | inactive | inactive | inactive | inactive | inactive | 540 nM | 120 nM | 220 nM | Activity [2]: 7.9%; IC50 [22]: 73900 nM; IC50 [23]: 260 nM; IC50 [24]: 10 nM; IC50 [25]: 20 nM; IC50 [26]: 50 nM; IC50 [27]: 210 nM; IC50 [28]: 40 nM; IC50 [29]: 230 nM; IC50 [30]: 50 nM; Activity [31]: 0.7%
2 | CN(C)c1ncnc2c1c(-c1ccco1)cn2[C@@H]1O[C@H](CO)[C@@H](O)[C@H]1O | 0.4% | > 44000 nM | 1350 nM | > 44000 nM | 1490 nM | inactive | inactive | inactive | inactive | inactive | inactive | inactive | inactive | inactive | inactive | inactive | inactive | 1190 nM | 220 nM | > 15000 nM | Activity [32]: 31%; IC50 [22]: > 100000 nM; IC50 [23]: > 100000 nM; IC50 [24]: 320 nM; IC50 [25]: 250 nM; IC50 [26]: 4600 nM; IC50 [27]: 1280 nM; IC50 [28]: 150 nM; IC50 [29]: 3140 nM; IC50 [30]: 2910 nM; Activity [31]: 1.5%
3 | COc1ncnc2c1c(-c1ccsc1)cn2[C@@H]1O[C@H](CO)[C@@H](O)[C@H]1O | 0.5% | > 44000 nM | > 44000 nM | > 44000 nM | 550 nM | inactive | inactive | inactive | inactive | inactive | inactive | inactive | inactive | inactive | inactive | inactive | inactive | 3350 nM | 130 nM | 430 nM | Activity [2]: 75%; IC50 [22]: 75300 nM; IC50 [23]: 64300 nM; IC50 [24]: 140 nM; IC50 [25]: 120 nM; IC50 [26]: 5170 nM; IC50 [27]: 3450 nM; IC50 [28]: 90 nM; IC50 [29]: 7640 nM; IC50 [30]: 2570 nM; Activity [31]: 2.9%
4 | CN(C)c1ncnc2c1c(I)cn2[C@@H]1O[C@H](CO)[C@@H](O)[C@H]1O | 4.8% | > 44000 nM | > 44000 nM | > 44000 nM | 690 nM | inactive | inactive | inactive | inactive | inactive | inactive | inactive | inactive | inactive | inactive | inactive | inactive | 190 nM | 50 nM | 13900 nM | Activity [2]: 9.4%; IC50 [22]: 91700 nM; IC50 [23]: 45700 nM; IC50 [24]: 120 nM; IC50 [25]: 90 nM; IC50 [26]: 340 nM; IC50 [27]: 50 nM; IC50 [28]: 70 nM; IC50 [29]: 100 nM; IC50 [30]: 1590 nM; Activity [31]: 1.3%
